Source: paper PMC8154207 (JACS Au, 2021)
“And” between values parts separate entries of the source, which are not always exact repeats. Identical values can stand only once. Like-named read-outs stand apart in the source and are kept apart here.

How the values were obtained:
A549 cells [1] = assay: Mitochondrial membrane potential, TRME staining, flow cytometry; assay type: cell-based, human; conditions: 20 μM, 24 h (CCCP 20 μM, 1 h), FACS
Summary of the method: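 A549 cells were seeded at 1 × 10^5 per well, grown 24 h under normoxia, then exposed to compound for 24 h. After a PBS wash, cells were stained with TRME at 150 nM for 30 min; the positive control got CCCP before staining. Harvested cells were analysed by flow cytometry, excitation 488 and emission 575.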

A549 cells [2] = assay: SRB cytotoxicity assay, 2D monolayer; assay type: cell-based, human; conditions: read-out: EC50 A549
Summary of the method: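 Cells were seeded in 96-well plates (A549 5000, A375 7000, MCF7 8000, MRC5 6000 cells/well) in OptiMEM with 2.4% FCS, then held 24 h at 37 °C, 7.0% CO2. Six concentrations were added in triplicate for 72 h. Plates were fixed with cold 10% TCA (4 °C, ≥4 h), stained with 0.6% SRB (30 min) and solubilized in 10 mM Tris; absorbance read at 510 nm. EC50 was taken versus untreated wells; three independent experiments, 95% CI.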

[3] = target: Kv11.1 (hERG) potassium channel (Homo sapiens, UniProt Q12809); assay: [3H]dofetilide displacement assay on HEK293 Kv11.1 cell membranes; assay type: binding; conditions: tested concentration 10 μM
Summary of the method: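 HEK293 Kv11.1 membranes (30 μg protein) were loaded with 2 nM [3H]dofetilide at 15 °C for 90 min. Dissociation was started with 10 μM unlabeled dofetilide, without or with 10 μM test compound, for 10 min. Samples were filtered through GF/B, washed twice with ice-cold buffer and counted by scintillation. Binding (%) = 100% − [3H]dofetilide binding remaining.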

Chain of Kv11.1 (hERG) potassium channel (Q12809 whole entry): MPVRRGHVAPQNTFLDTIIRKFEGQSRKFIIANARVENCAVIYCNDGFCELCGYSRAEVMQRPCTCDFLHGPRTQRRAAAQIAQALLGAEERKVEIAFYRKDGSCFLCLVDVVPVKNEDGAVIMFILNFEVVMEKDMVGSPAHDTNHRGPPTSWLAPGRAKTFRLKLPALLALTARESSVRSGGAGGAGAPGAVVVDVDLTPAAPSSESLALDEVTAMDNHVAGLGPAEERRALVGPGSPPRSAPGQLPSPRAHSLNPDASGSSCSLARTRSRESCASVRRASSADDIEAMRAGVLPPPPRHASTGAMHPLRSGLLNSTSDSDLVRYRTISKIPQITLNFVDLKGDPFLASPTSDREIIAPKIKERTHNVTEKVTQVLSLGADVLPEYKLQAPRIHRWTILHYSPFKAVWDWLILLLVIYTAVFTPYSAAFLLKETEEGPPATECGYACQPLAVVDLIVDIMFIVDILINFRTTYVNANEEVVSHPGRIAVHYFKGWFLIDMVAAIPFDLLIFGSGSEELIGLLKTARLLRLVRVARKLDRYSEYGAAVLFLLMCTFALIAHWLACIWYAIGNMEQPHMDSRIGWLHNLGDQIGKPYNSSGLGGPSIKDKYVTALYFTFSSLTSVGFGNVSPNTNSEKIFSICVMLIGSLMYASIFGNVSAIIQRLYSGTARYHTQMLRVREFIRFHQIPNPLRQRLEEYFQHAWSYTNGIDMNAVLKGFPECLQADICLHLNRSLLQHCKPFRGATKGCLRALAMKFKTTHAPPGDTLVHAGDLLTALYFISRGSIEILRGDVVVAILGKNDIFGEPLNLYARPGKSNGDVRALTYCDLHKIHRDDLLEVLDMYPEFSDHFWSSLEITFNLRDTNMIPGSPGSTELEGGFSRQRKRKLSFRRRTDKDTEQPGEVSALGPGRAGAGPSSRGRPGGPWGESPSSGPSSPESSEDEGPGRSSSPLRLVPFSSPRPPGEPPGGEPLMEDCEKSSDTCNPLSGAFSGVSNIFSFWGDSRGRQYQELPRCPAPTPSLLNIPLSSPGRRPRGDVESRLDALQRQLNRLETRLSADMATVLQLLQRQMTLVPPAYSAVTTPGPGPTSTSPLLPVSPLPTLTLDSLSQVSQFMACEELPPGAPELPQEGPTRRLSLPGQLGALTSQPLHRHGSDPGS

Structure (SMILES)	Influence on mitochondrial membrane potential (A549 cells [1])	EC50 (A549 cells [2]; Homo sapiens, A549, 72 h) [µM]	Kv11.1 binding (100% - [3H]dofetilide binding remaining) [3]	[3H]dofetilide binding remaining [3] [%]	EC50 (A549 cells [2]; 2D monolayer, hypoxic (1% O2)) [µM]
N#CC(C#N)=NNc1cccc(Cl)c1 [CCCP, carbonyl cyanide m-chlorophenyl hydrazone, reference compound]	dramatically reduced percentage of intact mitochondrial membranes				
c1cc(Nc2cc3ccccc3cn2)nc(-c2cccc(Nc3cc4ccccc4cn3)n2)c1 [H2biqbpy1, N6,N6′-di(isoquinolin-3-yl)-[2,2′-bipyridine]-6,6′-diamine]		> 200	36% and 36 ± 4%	64 ± 4	
c1cc(Nc2ccc3ccccc3n2)nc(-c2cccc(Nc3ccc4ccccc4n3)n2)c1 [H2biqbpy2, N6,N6′-di(quinolin-2-yl)-[2,2′-bipyridine]-6,6′-diamine]		12	84% and 84 ± 4%	16 ± 4	
N.N.[Cl][Pt][Cl] [cisplatin, reference compound]					24
